Source: ChEMBL document CHEMBL4304748, “Design, Synthesis, and Biological Evaluation of a New Series of Carvedilol Derivatives That Protect Sensory Hair Cells from Aminoglycoside-Induced Damage by Blocking the Mechanoelectrical Transducer Channel” (J Med Chem, 2019)
The source made the active and inactive calls. No cut-off for these calls is given here.

What was measured:
Mus musculus [1] = organism: Mus musculus; test: Otoprotective activity against gentamicin-induced outer hair cell death in CD-1 mouse cochlea at 10 uM after 48 hrs by TRITC-phalloidin staining-based microscopic analysis relative to control; format: functional
Summary of the method: (§1)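 Mouse cochlear cultures coincubated for 48 h with 5 μM gentamicin plus compound (5, 10 or 20 μM). OHCs counted in a 300 μm long segment of the mid-basal cochlea. Counts compared with 0.5% DMSO control and with gentamicin + 0.5% DMSO cultures.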

Mus musculus [2] = organism: Mus musculus; test: Inhibition of MET in CD-1 mouse outer hair cells assessed as reduction in MET currents at 3 to 10 uM measured at -160 mV to +96 mV membrane potential by patch clamp assay
[3] = Solubility of the compound; format: physicochemical
[4] = Otoprotective activity against gentamicin-induced outer hair cell death in CD-1 mouse cochlea at 5 uM after 48 hrs by TRITC-phalloidin staining-based microscopic analysis relative to control; format: functional; summary of the method: as §1
[5] = Cytotoxicity in CD-1 mouse cochlea assessed as induction of cell death in outer hair cell at >=30 uM after 48 hrs by confocal microscopic analysis; format: toxicity, tissue-based
Summary of the method: (§2)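 Mouse cochlear cultures exposed for 48 h to compound, either alone or with 5 μM gentamicin. Controls received 0.5% DMSO, or 5 μM gentamicin + 0.5% DMSO. Hair cell survival counted in a 300 μm segment of the mid-basal region. Confocal imaging used to assess IHC and OHC stereociliary bundle morphology.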

Mus musculus [6] = organism: Mus musculus; test: Inhibition of MET in CD-1 mouse cochlea outer hair cells assessed as reduction in MET currents at 1 to 10 uM measured at -150 mV to +100 mV membrane potential by patch clamp assay
Mus musculus [7] = organism: Mus musculus; test: Inhibition of MET in CD-1 mouse cochlear outer hair cells assessed as reduction in MET currents at 1 to 10 uM measured at -164 mV membrane potential by patch clamp assay
Summary of the method: (§3)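 MET currents recorded from OHCs before and during extracellular superfusion of compound at 1, 3 and 10 μM, over membrane potentials from -164 to +96 mV. Currents normalized to the peak control current at +96 mV for each cell. Dose–response curves built at each membrane potential and fitted with eq 1 to give K_D and Hill coefficient.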

[8] = Binding affinity to MET in CD-1 mouse cochlear outer hair cells measured at -164 mV membrane potential by patch clamp assay; summary of the method: as §3
[9] = Cytotoxicity in CD-1 mouse cochlea assessed as disruption of hair bundle morphology in inner hair cell at 30 uM after 48 hrs by confocal microscopic analysis; format: toxicity, tissue-based; summary of the method: as §2
[10] = Binding affinity to MET in CD-1 mouse cochlear outer hair cells measured at +16 mV membrane potential by patch clamp assay; summary of the method: as §3
[11] = Binding affinity to MET in CD-1 mouse cochlear outer hair cells measured at +96 mV membrane potential by patch clamp assay; summary of the method: as §3
[12] = Binding affinity to MET in CD-1 mouse cochlear outer hair cells measured at -84 mV membrane potential by patch clamp assay; summary of the method: as §3
Mus musculus [13] = organism: Mus musculus; test: Otoprotective activity against gentamicin-induced outer hair cell death in CD-1 mouse cochlea at 20 uM after 48 hrs by TRITC-phalloidin staining-based microscopic analysis relative to control; format: functional; summary of the method: as §1
[14] = Cytotoxicity in CD-1 mouse cochlea assessed as induction of cell death in outer hair cell at 30 uM in presence of gentamicin after 48 hrs by confocal microscopic analysis; format: toxicity, tissue-based; summary of the method: as §2
[15] = Cytotoxicity in CD-1 mouse cochlea assessed as disruption of hair bundle morphology in outer hair cell at 30 uM after 48 hrs by confocal microscopic analysis; format: toxicity, tissue-based; summary of the method: as §2
Mus musculus [16] = organism: Mus musculus; test: Inhibition of MET in CD-1 mouse cochlea outer hair cells assessed as blockade of MET currents at 10 uM measured at -160 mV to +80 mV membrane potential by patch clamp assay relative to control
Summary of the method: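 OHC MET currents recorded before and during exposure to 10 μM compound. Fractional block taken as the current during exposure relative to the control current at each membrane potential.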

Mus musculus [17] = organism: Mus musculus; test: Inhibition of MET channel in CD-1 mouse cochlea outer hair bundles assessed as time constant of inward current decline at 1 uM at holding potential of […] by patch clamp assay
Summary of the method: (§4)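 MET channels opened by steps from a holding potential of -84 mV, with 1 or 3 μM compound superfused. Currents averaged from 10 repetitions. The current decline was fitted with single exponentials to give time constants, and drug entry rates into hair cells were calculated from these.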

Mus musculus [18] = organism: Mus musculus; test: Inhibition of MET channel in CD-1 mouse outer hair bundles assessed as time constant of inward current decline at 3 uM at holding potential of […] by patch clamp assay; summary of the method: as §4
Mus musculus [19] = organism: Mus musculus; test: Inhibition of MET channel in CD-1 mouse cochlea outer hair cells assessed as reduction in GTTR uptake at 100 uM preincubated for 5 mins followed by GTTR addition and measured after 24 mins by microscopic method
Summary of the method: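 Mouse cochlear cultures pre-incubated 5 min with 100 μM compound or 1% DMSO, then 0.2 μM gentamicin Texas Red (GTTR) added. GTTR fluorescence intensity measured in first-row OHCs, with 10 cells analysed from each of three separate experiments (N = 30).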

Danio rerio [20] = organism: Danio rerio; test: Otoprotective activity against neomycin-induced neuromast hair cell death in 4 days post fertilized AB zebrafish larvae assessed as increase in hair cell survival incubated for 1 hr by inverted microscopic method; format: functional, organism-based
Danio rerio [21] = organism: Danio rerio; test: Otoprotective activity against gentamicin-induced neuromast hair cell death in 4 days post fertilized AB zebrafish larvae assessed as increase in hair cell survival incubated for 6 hrs by inverted microscopic method; format: functional, organism-based
[22] = Toxicity in 3 days post fertilized AB zebrafish larvae assessed as reduction in larvae survival at 100 uM incubated for 48 hrs; design: species or system Danio rerio; conditions: in vivo
Summary of the method: (§5)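 Zebrafish larvae at 3 dpf treated with compound at 30 or 100 μM for 48 h in three trials. Larvae scored for survival and for circulation, then startled and assayed for movement.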

[23] = Toxicity in 3 days post fertilized AB zebrafish larvae assessed as reduction in larvae survival at 30 uM incubated for 48 hrs; design: species or system Danio rerio; conditions: in vivo; summary of the method: as §5
[24] = Toxicity in 3 days post fertilized AB zebrafish larvae assessed as effect on blood circulation at 100 uM incubated for 48 hrs by inverted microscopic method; design: species or system Danio rerio; conditions: in vivo; summary of the method: as §5
[25] = Toxicity in 3 days post fertilized AB zebrafish larvae assessed as effect on blood circulation at 30 uM incubated for 48 hrs by inverted microscopic method; design: species or system Danio rerio; conditions: in vivo; summary of the method: as §5
[26] = Toxicity in 3 days post fertilized AB zebrafish larvae assessed as effect on larval movement at 100 uM incubated for 48 hrs; design: species or system Danio rerio; conditions: in vivo; summary of the method: as §5
Klebsiella pneumoniae [27] = test: Effect on gentamycin-induced antibacterial activity against Klebsiella pneumoniae at 2.2 uM incubated for 16 to 20 hrs by BacTiter-Glo assay; format: ADME, organism-based; conditions: in vivo
Pseudomonas aeruginosa [28] = test: Effect on gentamycin-induced antibacterial activity against Pseudomonas aeruginosa at 2.2 uM incubated for 16 to 20 hrs by BacTiter-Glo assay; format: ADME, organism-based; conditions: in vivo
Staphylococcus aureus [29] = test: Effect on gentamycin-induced antibacterial activity against Staphylococcus aureus at 2.2 uM incubated for 16 to 20 hrs by BacTiter-Glo assay; format: ADME, organism-based; conditions: in vivo
Klebsiella pneumoniae [30] = test: Effect on gentamycin-induced antibacterial activity against Klebsiella pneumoniae at 11 uM incubated for 16 to 20 hrs by BacTiter-Glo assay; format: ADME, organism-based; conditions: in vivo
Pseudomonas aeruginosa [31] = test: Effect on gentamycin-induced antibacterial activity against Pseudomonas aeruginosa at 11 uM incubated for 16 to 20 hrs by BacTiter-Glo assay; format: ADME, organism-based; conditions: in vivo
Staphylococcus aureus [32] = test: Effect on gentamycin-induced antibacterial activity against Staphylococcus aureus at 11 uM incubated for 16 to 20 hrs by BacTiter-Glo assay; format: ADME, organism-based; conditions: in vivo

## COc1ccccc1OCCN(CCCOc1cccc2[nH]c3ccccc3c12)CCOc1ccccc1OC
Mus musculus [1]
  Activity: inactive
Mus musculus [2]
  inhibition: inactive
[3]
  solubility: Insoluble

## COc1ccccc1OCCNCCCOc1cccc2[nH]c3ccccc3c12
[4]
  Activity: 88%
[5]
  Activity: Toxic
Mus musculus [6]
  inhibition: Active
Mus musculus [7]
  inhibition: inactive
[8]
  Kd: 4600 nM
[9]
  Activity: Toxic
[10]
  Kd: 1000 nM
[11]
  Kd: 1700 nM
[12]
  Kd: 2400 nM
Mus musculus [13]
  Activity: Active
Mus musculus [1]
  Activity: Active
[14]
  Activity: Non-Toxic
[15]
  Activity: Toxic
Mus musculus [16]
  inhibition: 100%
Mus musculus [17]
  TIME: 2.75e-06 h
Mus musculus [18]
  TIME: 1.67e-06 h
Mus musculus [19]
  inhibition: Active
Danio rerio [20]
  EC50: 2080 nM
Danio rerio [21]
  EC50: 10800 nM
[22]
  Activity: Non-Toxic
[23]
  Activity: Non-Toxic
[24]
  Activity: Non-Toxic
[25]
  Activity: Non-Toxic
[26]
  Activity: Non-Toxic
Klebsiella pneumoniae [27]
  Activity: Non-Toxic
Pseudomonas aeruginosa [28]
  Activity: Non-Toxic
Staphylococcus aureus [29]
  Activity: Non-Toxic
Klebsiella pneumoniae [30]
  Activity: Non-Toxic
Pseudomonas aeruginosa [31]
  Activity: Non-Toxic
Staphylococcus aureus [32]
  Activity: Non-Toxic
